Measurements of several laboratories.
Protocols differ between the studies behind these lines.

CCCCCCCCCCCCCCCCCCOc1ccccc1CC(=O)OCC[N+]1(C)CCCCC1  inhibition (NCI-H522; cell growth or viability, SRB; 10 µM): 66.7%
O=C1O[C@H]([C@@H](O)CO)C(O)=C1O  IC50 (ABTS scavenging; 20 min): 54.5 mg/L
CCCCCCCCCCC1NCCc2cc(O)c(O)cc21 (stereo not drawn)  IC50 (ABTS scavenging; 10 min, dark): 69.9 µM
C[C@@H]1[C@H](O)[C@@H](C)/C=C/C=C/C=C/C=C/C=C/C=C/C=C/[C@H](O[C@@H]2O[C@H](C)[C@@H](O)[C@H](N)[C@@H]2O)C[C@@H]2O[C@](O)(C[C@@H](O)C[C@@H](O)[C@H](O)CC[C@@H](O)C[C@@H](O)CC(=O)O[C@H]1C)C[C@H](O)[C@H]2C(=O)O  inhibition (Leishmania donovani; parasite growth, imaging; THP-1; 20 nM, intracellular, amastigote): 7%
O=C1O[C@H]([C@@H](O)CO)C(O)=C1O  IC50 (ABTS scavenging, absorbance; dark): 5.42 mg/L
Oc1cc2c(cc1O)C(Cc1ccccc1)NCC2 (stereo not drawn)  IC50 (ABTS scavenging; 10 min, dark): 8.14 µM
CCCCCCCCCCCCCCCCOP(=O)([O-])OCC[N+](C)(C)C  inhibition (Leishmania donovani; parasite growth; THP-1; 40 µM, intracellular, amastigote): 100%
O=C1O[C@H]([C@@H](O)CO)C(O)=C1O  IC50 (ABTS scavenging, absorbance): 62.8 µM
CCCCC[C@H](O)/C=C/[C@@H]1[C@@H](C/C=C\CCCC(=O)O)[C@@H](O)C[C@H]1O  IC50 (Leishmania donovani; parasite growth, resazurin; 72 h, promastigote): > 100 µM
Oc1cc2c(cc1O)C(CCc1ccccc1)NCC2 (stereo not drawn)  IC50 (ABTS scavenging; 10 min, dark): 8.09 µM
CCOc1ccc(Nc2c3c(nc4ccccc24)CCC3)cc1  IC50 (Leishmania donovani; parasite growth; THP-1; intracellular, amastigote): 0.592 µM
COc1cc(C2NCCc3cc(O)c(O)cc32)ccc1O (stereo not drawn)  IC50 (ABTS scavenging; 10 min, dark): 14 µM
c1ccc(Oc2ccc(Nc3c4c(nc5ccccc35)CCC4)cc2)cc1  IC50 (Leishmania donovani; parasite growth, resazurin; promastigote): 0.6 µM
CCCCCCCCCCCCCCCCCCOc1ccccc1CC(=O)OCC[N+]1(C)CCCC1  inhibition (NCI-H522; cell growth or viability, SRB; 10 µM): 93.2%
Oc1ccc(C2NCCc3cc(O)c(O)cc32)cc1O (stereo not drawn)  IC50 (ABTS scavenging; 10 min, dark): 4.93 µM
